# From paper PMC9302689 (British Journal of Clinical Pharmacology, 2022)
# Marks after values point to notes of the source that are not given here.
# Legend:
# healthy male subjects = test: Serum neuro-endocrine hormones; assay type: in vivo, human; settings: for Cortisol (ng/ml), LSM CFB / Cortisol (ng/ml), estimate of difference compared to placebo / Prolactin (ng/ml), LSM CFB / Prolactin (ng/ml), estimate of difference compared to placebo: 2 hours post-dose, serum
# Outline: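 Serum was sampled pre-dose and at 0.25–36 h after a single dose or placebo in healthy men. Cortisol was measured by validated LC–MS/MS (LLOQ 2.00 ng/mL) and prolactin by time-resolved fluoroimmunoassay (LLOQ 0.260 ng/mL). Values were ln-transformed and analysed by MMRM using the 2-h post-dose data, with baseline as covariate and pooled placebo as reference, then back-transformed.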
# rats = test: Preclinical multiple dose toxicology study in rats; assay type: in vivo
# [1] = Pharmacokinetics, first-in-human single ascending dose study; assay type: in vivo; settings: n = 8
# Outline: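 Healthy men received a single fasted dose of 3–200 mg, with 8 on active drug per cohort. Plasma was sampled pre-dose and at 0.25–36 h. Drug was quantified by validated LC–MS/MS (LLOQ 1.00 ng/mL). Cmax, tmax, t1/2, AUClast and AUC∞ were calculated by noncompartmental analysis using actual elapsed sampling times.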
smiles,measurement,setting,value
"CN1CCC23CCCCC2C1Cc1ccc(C(N)=O)cc13 (stereo not drawn) [ALKS 7119, (9α, 13α)‐17‐methylmorphinan‐3‐carboxamide]","Cortisol (ng/ml), LSM CFB",healthy male subjects; 3 mg single oral dose,−22.9 % change
same,"Cortisol (ng/ml), estimate of difference compared to placebo",healthy male subjects; 3 mg single oral dose,"−3.6 (−31.1, 34.9) P = .83 % change"
same,"Prolactin (ng/ml), LSM CFB",healthy male subjects; 3 mg single oral dose,−3.6 % change
same,"Prolactin (ng/ml), estimate of difference compared to placebo",healthy male subjects; 3 mg single oral dose,−3.2 (−26.9; 28.3) P = .82 % change
same,"Cortisol (ng/ml), LSM CFB",healthy male subjects; 10 mg single oral dose,8.9 % change
same,"Cortisol (ng/ml), estimate of difference compared to placebo",healthy male subjects; 10 mg single oral dose,−31.8 (−51.3; −4.5) P = .03 ^* % change
same,"Prolactin (ng/ml), LSM CFB",healthy male subjects; 10 mg single oral dose,−15.3 % change
same,"Prolactin (ng/ml), estimate of difference compared to placebo",healthy male subjects; 10 mg single oral dose,10.1 (−16.9; 45.9) P = .50 % change
same,"Cortisol (ng/ml), LSM CFB",healthy male subjects; 25 mg single oral dose,−20.8 % change
same,"Cortisol (ng/ml), estimate of difference compared to placebo",healthy male subjects; 25 mg single oral dose,−6.2 (−32.9; 31.3) P = .71 % change
same,"Prolactin (ng/ml), LSM CFB",healthy male subjects; 25 mg single oral dose,8.0 % change
same,"Prolactin (ng/ml), estimate of difference compared to placebo",healthy male subjects; 25 mg single oral dose,−13.6 (−34.8; 14.5) P = .31 % change
same,"Cortisol (ng/ml), LSM CFB",healthy male subjects; 50 mg single oral dose,12.7 % change
same,"Prolactin (ng/ml), LSM CFB",healthy male subjects; 50 mg single oral dose,66.0 % change
same,"Cortisol (ng/ml), LSM CFB",healthy male subjects; 75 mg single oral dose,36.5 % change
same,"Cortisol (ng/ml), estimate of difference compared to placebo",healthy male subjects; 75 mg single oral dose,−45.5 (−61.1; −23.8) P < .01 ^* % change
same,"Prolactin (ng/ml), LSM CFB",healthy male subjects; 75 mg single oral dose,63.4 % change
same,"Prolactin (ng/ml), estimate of difference compared to placebo",healthy male subjects; 75 mg single oral dose,−42.9 (−56.9; −24.3) P < .01 ^* % change
same,"Cortisol (ng/ml), LSM CFB",healthy male subjects; 100 mg single oral dose,70.3 % change
same,"Cortisol (ng/ml), estimate of difference compared to placebo",healthy male subjects; 100 mg single oral dose,−56.4 (−68.8; −38.9) P < .01 ^* % change
same,"Prolactin (ng/ml), LSM CFB",healthy male subjects; 100 mg single oral dose,72.0 % change
same,"Prolactin (ng/ml), estimate of difference compared to placebo",healthy male subjects; 100 mg single oral dose,−45.8 (−59.1; −28.1) P < .01 ^* % change
same,"Cortisol (ng/ml), LSM CFB",healthy male subjects; 125 mg single oral dose,52.6 % change
same,"Cortisol (ng/ml), estimate of difference compared to placebo",healthy male subjects; 125 mg single oral dose,−51.3 (−65.2; −31.8) P < .01 ^* % change
same,"Prolactin (ng/ml), LSM CFB",healthy male subjects; 125 mg single oral dose,28.0 % change
same,"Prolactin (ng/ml), estimate of difference compared to placebo",healthy male subjects; 125 mg single oral dose,−27.1 (−45.1; −3.3) P = .03 ^* % change
same,"Cortisol (ng/ml), LSM CFB",healthy male subjects; 150 mg single oral dose,84.4 % change
same,"Cortisol (ng/ml), estimate of difference compared to placebo",healthy male subjects; 150 mg single oral dose,−59.7 (−71.2; −43.6) P < .01 ^* % change
same,"Prolactin (ng/ml), LSM CFB",healthy male subjects; 150 mg single oral dose,106.9 % change
same,"Prolactin (ng/ml), estimate of difference compared to placebo",healthy male subjects; 150 mg single oral dose,−54.9 (−66.0; −40.2) P < .01 ^* % change
same,"Cortisol (ng/ml), LSM CFB",healthy male subjects; 175 mg single oral dose,53.6 % change
same,"Cortisol (ng/ml), estimate of difference compared to placebo",healthy male subjects; 175 mg single oral dose,−51.6 (−65.4; −32.3) P < .01 ^* % change
same,"Prolactin (ng/ml), LSM CFB",healthy male subjects; 175 mg single oral dose,81.7 % change
same,"Prolactin (ng/ml), estimate of difference compared to placebo",healthy male subjects; 175 mg single oral dose,−48.7 (−61.3; −32.0) P < .01 ^* % change
same,"Cortisol (ng/ml), LSM CFB",healthy male subjects; 200 mg single oral dose,64.7 % change
same,"Cortisol (ng/ml), estimate of difference compared to placebo",healthy male subjects; 200 mg single oral dose,−54.9 (−67.8; −36.9) P < .01 ^* % change
same,"Prolactin (ng/ml), LSM CFB",healthy male subjects; 200 mg single oral dose,111.3 % change
same,"Prolactin (ng/ml), estimate of difference compared to placebo",healthy male subjects; 200 mg single oral dose,−55.8 (−66.7; −41.5) P < .01 ^* % change
same,"Serum cortisol, increase vs placebo (estimate of difference)",healthy male subjects; from dose levels ≥50 mg,51.7 % change
same,"Serum prolactin, increase vs placebo (estimate of difference)",healthy male subjects; from dose levels ≥50 mg,77.9 % change
same,human equivalent dose (HED) of NOAEL,"rats; rat NOAEL, body surface area extrapolation per FDA guidelines",96 mg
same,NOAEL,"rats; rats, multiple dose toxicology",10 mg/kg
same,AUC infinite/dose,[1]; 3 mg single oral dose,33.34
same,"AUClast, mean (SD)",[1]; 3 mg single oral dose,85.88 (25.56) hr*ng/ml
same,"AUClast, range",[1]; 3 mg single oral dose,0.05737 to 0.12902 µg·h/mL
same,"AUC∞, mean (SD)",[1]; 3 mg single oral dose,100.03 (25.04) hr*ng/ml
same,"AUC∞, range",[1]; 3 mg single oral dose,0.07365 to 0.14004 µg·h/mL
same,"Cmax, mean (SD)",[1]; 3 mg single oral dose,8.33 (2.78) ng/ml
same,"Cmax, range",[1]; 3 mg single oral dose,0.00587 to 0.0132 µg/mL
same,Cmax/dose,[1]; 3 mg single oral dose,2.78
same,"t1/2, mean (SD)",[1]; 3 mg single oral dose,6.98(1.16) h
same,"t1/2, range",[1]; 3 mg single oral dose,5.20 to 8.77 h
same,"tmax, median",[1]; 3 mg single oral dose,2.02 h
same,"tmax, range",[1]; 3 mg single oral dose,2.00 to 4.15 h
same,AUC infinite/dose,[1]; 10 mg single oral dose,29.54
same,"AUClast, mean (SD)",[1]; 10 mg single oral dose,272.60 (35.69) hr*ng/ml
same,"AUClast, range",[1]; 10 mg single oral dose,0.19845 to 0.3212 µg·h/mL
same,"AUC∞, mean (SD)",[1]; 10 mg single oral dose,295.38 (32.29) hr*ng/ml
same,"AUC∞, range",[1]; 10 mg single oral dose,0.23376 to 0.33834 µg·h/mL
same,"Cmax, mean (SD)",[1]; 10 mg single oral dose,25.33 (3.91) ng/ml
same,"Cmax, range",[1]; 10 mg single oral dose,0.0204 to 0.0323 µg/mL
same,Cmax/dose,[1]; 10 mg single oral dose,2.53
same,"t1/2, mean (SD)",[1]; 10 mg single oral dose,8.51 (0.89) h
same,"t1/2, range",[1]; 10 mg single oral dose,7.01 to 9.45 h
same,"tmax, median",[1]; 10 mg single oral dose,2.00 h
same,"tmax, range",[1]; 10 mg single oral dose,1.00 to 2.00 h
same,AUC infinite/dose,[1]; 25 mg single oral dose,29.25
same,"AUClast, mean (SD)",[1]; 25 mg single oral dose,703.56 (89.80) hr*ng/ml
same,"AUClast, range",[1]; 25 mg single oral dose,0.60846 to 0.86496 µg·h/mL
same,"AUC∞, mean (SD)",[1]; 25 mg single oral dose,731.29 (87.27) hr*ng/ml
same,"AUC∞, range",[1]; 25 mg single oral dose,0.64006 to 0.88394 µg·h/mL
same,"Cmax, mean (SD)",[1]; 25 mg single oral dose,74.51 (16.19) ng/ml
same,"Cmax, range",[1]; 25 mg single oral dose,0.051 to 0.093 µg/mL
same,Cmax/dose,[1]; 25 mg single oral dose,2.98
same,"t1/2, mean (SD)",[1]; 25 mg single oral dose,7.81 (0.83) h
same,"t1/2, range",[1]; 25 mg single oral dose,6.78 to 9.41 h
same,"tmax, median",[1]; 25 mg single oral dose,1.00 h
same,"tmax, range",[1]; 25 mg single oral dose,1.00 to 2.00 h
same,AUC infinite/dose,[1]; 50 mg single oral dose,30.94
same,"AUClast, mean (SD)",[1]; 50 mg single oral dose,1473.57 (203.53) hr*ng/ml
